Measured values from publication PMC7611345 (Clinical cancer research : an official journal of the …, 2020).
“Also recorded” adds a separate entry of the source.

Key:
ROCK I = settings: cited from earlier work
[1] = format: in vivo; settings: human, plasma, oral
[2] = system: p-cofilin in tumor biopsies; test: p-cofilin in pre- and post-treatment tumor biopsies, Protein Simple WES assay; format: in vivo, human; settings: 8 pre- and post-treatment biopsies
In short: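 Tumor biopsies were taken pre-dose and 24 h post-dose (cycle 1 day 15 or cycle 2 day 1) at 180 mg given thrice weekly. Phospho- and total cofilin were measured by capillary immunoassay (WES), normalized to GAPDH, and quantified as the area under the chemiluminescence peak. Phospho-cofilin was expressed as percent of pre-dose level.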

p-MLC2 in tumor biopsies = test: p-MLC2 in paired tumor biopsies by immunohistochemistry; format: in vivo, human; settings: 180 mg dose level, 5 paired biopsies
In short: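 Fresh tumor biopsies were taken before and after treatment at 180 mg. Four-μm sections were heated at 60 °C for 20 min and retrieved in Tris pH 9 at 110 °C for 6 min. Staining used primary antibody 40 min at RT, biotinylated secondary 1:200, ABC-HRP amplification, VIP substrate and hematoxylin counterstain. Positive-cell detection used intensity scores 0–3, with a random-trees classifier separating tumor from stroma.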

ROCK 2 = settings: cited from earlier work
AKT2 = settings: cited from earlier work
advanced solid tumors = test: Clinical efficacy; format: in vivo, human; settings: all dose levels
In short: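 Patients with metastatic solid tumors who had already received standard-of-care treatment took oral test compound three days a week (Mon-Wed-Fri) in 28-day cycles. Cohorts received flat doses from 5 to 300 mg, and one further cohort used intra-patient escalation from 120 to 180 to 240 mg.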

[3] = system: patients with solid tumors; test: First-in-human phase I dose escalation: safety and tolerability; format: in vivo
In short: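 The design was a rolling-six dose escalation across 5–300 mg in 8 cohorts, starting with a single run-in dose 7 days before cycle 1. Dosing was oral, Mon-Wed-Fri, in 28-day cycles. An added cohort escalated within each patient: one week at 120 mg, then 180 mg, then 240 mg during cycle 1. Toxicity was assessed weekly. Patients with hypertension on medication or abnormal fasting glucose were excluded.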

AKT3 = settings: cited from earlier work
AKT1 = settings: cited from earlier work
[4] = system: p-GSK3β in platelet-rich plasma; test: p-GSK3β; format: in vivo, human
In short: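 Blood was sampled at baseline and at 2, 6, 24 and 48 h after the run-in dose and after the cycle 2, day 1 dose. Platelet-rich plasma was prepared, and GSK3β Ser9 phosphorylation was measured by MSD electrochemiluminescent immunoassay. Results were expressed as percent of baseline, normalized to total GSK3β, and compared with predose by Dunnett's test.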

[5] = Cohort 9 120-180-240 mg (n=7), grade 1

NC[C@@](O)(c1ccc(Cl)cc1)c1ccc(-c2cn[nH]c2)cc1 [AT13148]
IC50 (ROCK I): 6 nM | half-life [1]: 14.4 to 32.2 h | AUC ([1]; 180 mg): 13.4 µM·h | Cmax ([1]; 180 mg): 383 nM | post-treatment biopsies showing a reduction of p-cofilin ([2]; 180 mg dose level): 5/8 | post-treatment biopsies with ≥50% (>50%) reduction of p-cofilin ([2]; 180 mg thrice a week): 3/8 | paired biopsies with reduction of p-MLC2 (H scores) post-treatment (p-MLC2 in tumor biopsies): 1/5 | IC50 (ROCK 2): 4 nM | IC50 (AKT2): 402 nM | tumor response (advanced solid tumors): No complete or partial responses; also recorded: no clinical responses | dose-limiting toxicity ([3]; 180 mg): skin rash; also recorded: maculopapular rash | dose-limiting toxicities ([3]; 240 mg): pneumonitis and elevated liver enzymes; also recorded: elevated transaminases and pneumonitis | dose-limiting toxicity ([3]; 300 mg): hypotension | most common (treatment related) side effects ([3]; 5 - 300 mg): fatigue, nausea, headaches and hypotension; also recorded: hypotension, nausea, headache and fatigue | Anorexia, No. subjects ([3]; Cohort 1 5 mg (n=4), grade 1): 1 | Nausea, No. subjects ([3]; Cohort 1 5 mg (n=4), grade 1): 1 | Fatigue, No. subjects ([3]; Cohort 1 5 mg (n=4), grade 2): 1 | Hypotension, No. subjects ([3]; Cohort 2 10 mg (n=5), grade 1): 1 | Flushing, No. subjects ([3]; Cohort 8 300 mg (n=5), grade 1): 1 | Headache, No. subjects ([3]; Cohort 8 300 mg (n=5), grade 1): 3 | Nausea, No. subjects ([3]; Cohort 8 300 mg (n=5), grade 1): 2 | Vomiting, No. subjects ([3]; Cohort 8 300 mg (n=5), grade 1): 1 | Anorexia, No. subjects [3, 5]: 2 | Diarrhea, No. subjects [3, 5]: 2 | Fatigue, No. subjects [3, 5]: 2 | Hypotension, No. subjects [3, 5]: 2 | Nausea, No. subjects [3, 5]: 4 | Vomiting, No. subjects [3, 5]: 1 | Fatigue, No. subjects ([3]; Cohort 9 120-180-240 mg (n=7), grade 2): 2 | DLTs reported ([3]; Cohort 9 intra-patient dose escalation 120-180-240 mg): two DLTs (grade 3 pneumonitis at 240 mg and grade 3 rash at 180 mg) | Anorexia, Total No. subjects ([3]; all cohorts (n = 51)): 7 (13.7%) | Diarrhea, Total No. subjects ([3]; all cohorts (n = 51)): 7 (13.7%) | Fatigue, Total No. subjects ([3]; all cohorts (n = 51)): 9 (17.6%) | Flushing, Total No. subjects ([3]; all cohorts (n = 51)): 6 (11.8%) | Headache, Total No. subjects ([3]; all cohorts (n = 51)): 12 (23.5%) | Hypotension, Total No. subjects ([3]; all cohorts (n = 51)): 20 (39.2%) | Nausea, Total No. subjects ([3]; all cohorts (n = 51)): 15 (29.4%) | Vomiting, Total No. subjects ([3]; all cohorts (n = 51)): 7 (13.7%) | dose-limiting toxicities ([3]; dose doubling from 5 - 160 mg): no dose-limiting toxicities reported | time of occurrence of hypotension after dosing ([3]; in vivo): ≤ 8 h | maximally tolerated dose ([3]; orally on days 1, 3 and 5 of each week, 28-day cycles): 180 mg | IC50 (AKT3): 50 nM | IC50 (AKT1): 38 nM | change of p-GSK3β levels in platelet-rich plasma vs predose ([4]; 300 mg, 2 - 6 hrs (legend: 2 - 24 hrs) after treatment, Dunnett's test): statistically significant reduction; also recorded: reduced; also recorded: transient reduction | change of p-GSK3β levels in platelet-rich plasma vs predose ([4]; doses lower than 300 mg): not significant
